The text below walks through data of the EternaBench riboswitch data.

The test system of this series is MS2 coat protein. Kind of series: apparent Kd, MS2 coat protein; higher = weaker binding; RNA-MaP array; FMN 200 µM where present. In a few lines:
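Designs were transcribed by stalled E. coli RNA polymerase on Illumina sequencing-chip clusters. They were titrated with SNAP-549-labelled MS2 coat protein from 0.7 or 1.5 nM, doubling to 3 µM, in 100 mM Tris-HCl pH 7.5, 80 mM KCl, 4 mM MgCl2, BSA, DTT, yeast tRNA and Tween-20, without and then with constant ligand. The apparent Kd is the median of filtered per-cluster fits after normalisation of green signal to red-channel RNA signal and control-cluster median Fmax.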

[1] abbreviates: designed as: OFF switch for flavin mononucleotide, no ligand.
[2] abbreviates: ligand present: flavin mononucleotide, designed as: OFF switch for flavin mononucleotide.
Where [3] appears, read: designed as: ON switch for flavin mononucleotide, no ligand.
[4] abbreviates: ligand present: flavin mononucleotide, designed as: ON switch for flavin mononucleotide.

Usually apparent Kd stands for a dissociation constant that holds for the conditions of the assay. In the case of “AGAUUUAAUGAGGAUAUCGUAUUGGAUAUAGUGCGAGAAGGCAUUACAUGAGGAUCACCCAUGUUUUGUUGGGA”, the “apparent Kd” value under setting [1] is 31.8 nM and the “apparent Kd” value under setting [2] was 74.1 nM.
Turning to “ACAUCGUGAGACAUGAGGAUCACCCAUGUGUGAUAGUGGGCACAGGAUAUCCAGAUCUGGAAUCUGGAGAAGGGUGAUCGUUAA”, the “apparent Kd” value is, setting by setting: under setting [3], 47 nM; under setting [4], 149 nM.
Turning to “CGCGCGUCGACAGGAUAUACAGAUUGGCUCCGGUACAUGAGGAUCACCCAUGUAGAAGGGUCACGCACGGAUAGUACAUUAUUA”, the “apparent Kd” value worked out at 8.44 nM under setting [1] and 28 nM under setting [2].
For the sequence “GGGUACAUCGGAGGAUAUCAUGUAAAUACAUGAGGAUCACCCAUGUCGAUGGAGAUAUCGGAGAUUGAGAAGGCCGAUGUACCG”, the “apparent Kd” value worked out at 102 nM under setting [3] and 9.9 nM under setting [4].
Take “AUCAGCUCGUCAGGAUAUACGUCACUGCGUCAGCAGUGUGGUAAGAUCACAUGAGGAUCACCCAUGUAGAAGGGACGAGCUUAU”: the “apparent Kd” value is, setting by setting: under setting [1], 13.8 nM; under setting [2], 260 nM.
As for “AUAUUGUGAGGAUAUGAACUAAGUAUCGAAAGAUACUAAGUUCAGAAGGCACAUGAGGAUCACCCAUGUUUCUC”, the “apparent Kd” value runs as follows: under setting [1], 76.7 nM; under setting [2], 729 nM.
For “AAAGAACAUGAGGAUCACCCAUGUGAGGAUAUACGAGCGUGAGAAAGAUAAAACGAGCGUAGAAGGCACAAGAA” the same measures were 76.9 nM and 81.5 nM.
With “GGAUGACACAGUCAUCCAAUACGAACAUGAGGAUCACCCAUGUAGGAUAUGCUACUCAAAGAGUAGCAGAAGGACAUGUGCCUU”, the “apparent Kd” value under setting [1] came out at 39.1 nM and the “apparent Kd” value under setting [2] turned out to be 257 nM.
For “UAUUAUCACGAAGGAUAUGCUUACAUGAGGAUCACCCAUGUAUGUAUAUUGAUCCAGAGUUUUGAGCAGAAGGUCGUGAGUAAA” the same measures were 41.8 nM and 250 nM.
For the sequence “GAUUGAACCCAGAAGGCAUGAUCCACAUGAGGAUCACCCAUGUCGGUGAUGAGGAUAUGGCAUCGUCGCGCAGGGCACUAAUGA”, the “apparent Kd” value runs as follows: under setting [3], 590 nM; under setting [4], 119 nM.
Take “AGAUAGUGGUGAGGAUAUCAGAAUAGAAAGAAAUGAGAAGGCGCACAUGAGGAUCACCCAUGUGAGGUCUUGAGACUACAUGGU”: the “apparent Kd” value runs as follows: under setting [1], 20 nM; under setting [2], 22.1 nM.
Regarding “AAUAACAGAGGAUAUACUAUUUUAUGUGUUUGUUGUUUUAAACAUGAGGAUCACCCAUGUAGAAGGCUGAGUAA”, the “apparent Kd” value under setting [1] is 24.3 nM and the “apparent Kd” value under setting [2] was 30.4 nM.
On to “GUGUAGGUAGGAUAUACAUGAGGAUCACCCAUGUGAAUAAGAUAGAAUAAGAUAAAGUGUAGAAGGACUAGUGU”, for which the “apparent Kd” value by setting is: under setting [1], 37 nM; under setting [2], 28.8 nM.
Consider “UGUUGUAUUACAGGAUAUCUAGUAUUUUUACUUAGAGAAGGGUAUUCACAUGAGGAUCACCCAUGUAUAUACGAGGAAGUUGUG”, for which the “apparent Kd” value by setting is: under setting [3], 28.8 nM; under setting [4], 29.8 nM.
“GCACGACAUGUAGGAUAUCGAGCGCCGGGCGCUCGAGAAGGACAUGAGGAUCACCCAUGUAUUCUGAGUGACCGAGGUCGUGCA”: the “apparent Kd” value was 53.9 nM under setting [1] and 557 nM under setting [2].
As for “CAGGUAGACUGAGGAUAUACAAUAAACAGCUAGUCUAUCUAGCUGCUCACAUGAGGAUCACCCAUGUAGAAGGCAGUCUGCCUG”, the “apparent Kd” value under setting [1] came to 18.7 nM and the “apparent Kd” value under setting [2] was 45.1 nM.
With “AAUUAACUCACAGGAUAUAGCAGAGGUCGAGUGAACUUACAGGCGACUAGGCUAGAAGGGUGACCACAUGAGGAUCACCCAUGU”, the “apparent Kd” value worked out at 834 nM under setting [3] and 117 nM under setting [4].
For “GGUAGAAACAUUAACAUGAGGAUCACCCAUGUCAAAAGAAAUGAGGAUAUCGUCUACAAUGUAGAUGAGAAGGCAUGGUCUGCC” the same measures were 8.45 nM and 6.84 nM.
In the case of “UUAUUAAGUGUGAGGAUAUGCUGGUCCUUGGAUCAGCAGAAGGCACAUGAGGAUCACCCAUGUACAUUAUUUUA”, the “apparent Kd” value reads like this: under setting [1], 35 nM; under setting [2], 247 nM.
Regarding “GCCUCACAUGAGGAUCACCCAUGUCAGGAUAUAGGAGACGGUAGCUUUGCUGCCUUCGCUAGAAGGGACUGGCU”, the “apparent Kd” value was determined as 33.5 nM under setting [1] and 55.4 nM under setting [2].
Taken in the same sequence, the figures for “CUUCGACAUGAGGAUCACCCAUGUCAGGAUAUUGUUUAUCUGGUUUUUUACAGAUAUGCAAGAAGGGAUGUGUU” were 28.5 nM and 23.1 nM.
For “AUGGUGACGUAGAAGGGUGACAUGAGGAUCACCCAUGUGCCGAUAUUUCUCGAGAUAUGUCGGCCACAGGAUAUACGUACCAUC”, the “apparent Kd” value by setting is: under setting [3], 39.3 nM; under setting [4], 83.3 nM.
As to “GGCACUGUAGGAUAUACAUGAACAAUUGGUAUCCUCAGUCCACAUGAGGAUCACCCAUGUAGAAGGAUAGAAAA”, the “apparent Kd” value came to 58.6 nM under setting [1] and 46.1 nM under setting [2].
As for “UAAUAUUUAUAAUAUUAUUACAUUAGAAGGCUAGACAUGUGGAUACAUGAGGAUCACCCAUGUAUAGAGGAUAUAGACAUAUAU”, the “apparent Kd” value came out at 29.5 nM under setting [1] and 79.9 nM under setting [2].
As for “AGUAAGAUGCAGAAGGUGCCAGCGAGAGCUGCACAUGAGGAUCACCCAUGUUGUCGGUGACGACGCAAGGAUAUGCAUCUUACA”, the “apparent Kd” value runs as follows: under setting [3], 24.5 nM; under setting [4], 6.87 nM.
For the sequence “GAGGCUAAAGGAUAUACAUGAGGAUCACCCAUGUGGAGGAAGGUUAGAUGAGGAGAAGGUAGAAGGUUAGGCGG”, the “apparent Kd” value reads like this: under setting [1], 37.3 nM; under setting [2], 30.9 nM.
“CUGAAUCUAGGAUAUUGUACUGCUGACAUGAGGAUCACCCAUGUAUGUUAACUCGGCCGUCGAGAAGGAGAACAUA”: the “apparent Kd” value amounted to 36.1 nM under setting [1] and 27.6 nM under setting [2].
Turning to “AAGAUCCCUGUUAGGAUAUAGAGAUCGCCUGGGUCCUAGAAGGAACAUGAGGAUCACCCAUGUGACGUAUAUGU”, the “apparent Kd” value is, setting by setting: under setting [1], 100 nM; under setting [2], 228 nM.
Turning to “UCCUUGUCCUGAGGAUAUCCGUGGUUACCGACAGGAGAAGGCAGGACAUGAGGAUCACCCAUGUACCCAGAAAACGUGCAGAGU”, the “apparent Kd” value is 133 nM under setting [1] and 210 nM under setting [2].
“GCGUAUGAAAAUAUGUCUGAGGGCAGAAGGCACAUGAGGAUCACCCAUGUAACGAUCUCUUCAAGUGAGGAUAUGUGCUCAUUG”: the “apparent Kd” value under setting [1] is 31.8 nM and the “apparent Kd” value under setting [2] amounted to 113 nM.
With “GCUACAUAUUUUAAGUUUGAUUAUCUAGAAGGUAGAUACAUGAGGAUCACCCAUGUUUAGAGUUCUAAGGAUAUAGUUUGUAGC”, the “apparent Kd” value reads like this: under setting [3], 6.12 nM; under setting [4], 5.91 nM.
For “CUUUAGUGAGGAUAUCAGUAGUAAUACAAUAGUAUUACUACUGAGAAGGCACAUGAGGAUCACCCAUGUUCUUC”, the “apparent Kd” value worked out at 17.3 nM under setting [1] and 50 nM under setting [2].
Taken in the same sequence, the figures for “CGUGCGUCGACAGGAUAUACAGAUUGGCUCCGGUACAUGAGGAUCACCCAUGUAGAAGGGUCACGCACGGAUAGUUCGAUAUUA” were 9.36 nM and 43.1 nM.
For “GUGGUGUAGAUACAGGAUAUGUUGCUCGUAACAUGAGGAUCACCCAUGUAUCUAUGAGAUUAAAUGCAGAAGGGUGCACACCACG”, the “apparent Kd” value under setting [3] turned out to be 330 nM and the “apparent Kd” value under setting [4] turned out to be 23.3 nM.
On to “CCCUCACAUGAGGAUCACCCAUGUCAGGAUAUCUAGUCAGACAGUGUAGCACUAAUGAAGAGAAGGGACGUAUG”, for which the “apparent Kd” value is, setting by setting: under setting [1], 25.6 nM; under setting [2], 26.8 nM.
Regarding “AAUAAACAUGAGGAUCACCCAUGUGGUGGCCCAUGAGGAUAUCCGUACGCAAUGCGCACAGGAGAAGGCAUAGCCA”, the “apparent Kd” value runs as follows: under setting [3], 33.9 nM; under setting [4], 90.8 nM.
